Data published in ChEMBL document CHEMBL5143713, “Multitarget, Selective Compound Design Yields Potent Inhibitors of a Kinetoplastid Pteridine Reductase 1” (J Med Chem, 2022).

Tests used:
[1] = target: T1, Pteridine reductase, putative (Trypanosoma brucei, UniProt Q581W1); test: Inhibition of recombinant Trypanosoma brucei PTR1 expressed in Escherichia coli BL21 (DE3) cells using H2B as substrate in presence of cytochrome c and NADPH by envision multilabel reader
T1 sequence (Q581W1 whole entry): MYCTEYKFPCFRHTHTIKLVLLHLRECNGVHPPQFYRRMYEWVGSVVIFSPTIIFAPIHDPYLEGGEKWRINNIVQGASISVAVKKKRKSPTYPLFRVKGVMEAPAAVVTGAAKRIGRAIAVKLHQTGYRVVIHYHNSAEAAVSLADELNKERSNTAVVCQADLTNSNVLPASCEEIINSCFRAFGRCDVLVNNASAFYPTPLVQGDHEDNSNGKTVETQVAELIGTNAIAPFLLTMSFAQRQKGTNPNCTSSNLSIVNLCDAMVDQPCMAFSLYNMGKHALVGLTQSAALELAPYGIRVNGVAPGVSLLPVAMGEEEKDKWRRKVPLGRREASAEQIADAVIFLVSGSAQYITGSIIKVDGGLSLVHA

Pteridine reductase 1 = target: T2, Pteridine reductase 1 (Leishmania major, UniProt Q01782); test: Inhibition of recombinant Leishmania major PTR1 expressed in Escherichia coli BL21 (DE3) cells using H2B as substrate in presence of cytochrome c and NADPH by envision multilabel reader
T2 sequence (Q01782 whole entry): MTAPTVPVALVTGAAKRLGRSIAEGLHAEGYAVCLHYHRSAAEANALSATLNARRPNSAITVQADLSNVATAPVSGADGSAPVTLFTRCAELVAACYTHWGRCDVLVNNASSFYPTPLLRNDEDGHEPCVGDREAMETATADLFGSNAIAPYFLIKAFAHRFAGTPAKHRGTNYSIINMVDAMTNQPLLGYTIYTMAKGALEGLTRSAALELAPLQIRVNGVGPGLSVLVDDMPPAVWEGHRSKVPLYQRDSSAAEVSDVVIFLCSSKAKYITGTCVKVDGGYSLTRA

[2] = target: Bifunctional dihydrofolate reductase-thymidylate synthase (Trypanosoma brucei brucei, UniProt Q27783); test: Inhibition of recombinant Trypanosoma brucei DHFR-TS expressed in Escherichia coli BL21 (DE3) cells using dihydrofolate as substrate in presence of NADPH by spectrophotometric analysis
Chain of Bifunctional dihydrofolate reductase-thymidylate synthase (Trypanosoma brucei brucei, UniProt Q27783) (Q27783 whole entry): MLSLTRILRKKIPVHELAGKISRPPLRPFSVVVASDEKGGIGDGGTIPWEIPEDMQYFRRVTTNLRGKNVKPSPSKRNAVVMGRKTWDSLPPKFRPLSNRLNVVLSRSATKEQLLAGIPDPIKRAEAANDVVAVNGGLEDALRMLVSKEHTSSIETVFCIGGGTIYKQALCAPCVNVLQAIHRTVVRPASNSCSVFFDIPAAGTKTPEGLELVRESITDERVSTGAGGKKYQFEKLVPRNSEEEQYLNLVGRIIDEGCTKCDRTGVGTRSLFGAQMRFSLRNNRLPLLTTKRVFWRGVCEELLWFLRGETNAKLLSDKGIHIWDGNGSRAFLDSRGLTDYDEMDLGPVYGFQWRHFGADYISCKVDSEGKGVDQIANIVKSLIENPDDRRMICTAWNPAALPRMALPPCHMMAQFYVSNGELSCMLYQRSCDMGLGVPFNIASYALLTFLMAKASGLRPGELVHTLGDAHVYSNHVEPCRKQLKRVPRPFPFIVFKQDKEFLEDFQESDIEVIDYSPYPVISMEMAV

[3] = target: Bifunctional dihydrofolate reductase-thymidylate synthase (Leishmania major, UniProt P07382); test: Inhibition of recombinant Leishmania major DHFR-TS expressed in Escherichia coli BL21 (DE3) cells using dihydrofolate as substrate in presence of NADPH by spectrophotometric analysis
Chain of Bifunctional dihydrofolate reductase-thymidylate synthase (Leishmania major, UniProt P07382) (P07382 whole entry): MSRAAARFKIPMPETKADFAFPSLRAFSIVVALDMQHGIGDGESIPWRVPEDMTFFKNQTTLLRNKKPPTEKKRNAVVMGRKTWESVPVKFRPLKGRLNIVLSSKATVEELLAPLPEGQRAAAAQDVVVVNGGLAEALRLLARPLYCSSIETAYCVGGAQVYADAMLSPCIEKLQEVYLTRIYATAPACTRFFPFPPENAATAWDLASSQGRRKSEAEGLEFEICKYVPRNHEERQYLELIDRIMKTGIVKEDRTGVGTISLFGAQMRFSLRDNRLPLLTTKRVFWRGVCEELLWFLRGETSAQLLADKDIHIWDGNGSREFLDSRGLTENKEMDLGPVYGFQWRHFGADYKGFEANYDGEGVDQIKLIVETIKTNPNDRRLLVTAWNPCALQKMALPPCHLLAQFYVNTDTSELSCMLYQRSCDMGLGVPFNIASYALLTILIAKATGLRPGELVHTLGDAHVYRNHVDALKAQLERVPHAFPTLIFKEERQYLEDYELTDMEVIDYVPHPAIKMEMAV

[4] = test system: Trypanosoma brucei brucei; test: Antitrypanosomal activity against bloodstream form of Trypanosoma brucei brucei Lister 427 assessed as parasite growth inhibition at 10 uM incubated for 72 hrs by resazurin dye based analysis relative to control; assay type: functional
786-0 = test: Mitochondrial toxicity in human 786-0 cells at 10 uM incubated with compound for 6 hrs followed by incubation with MitoTracker Red chloromethyl-X-rosamine dye for 45 mins by imaging analysis relative to control; assay type: cell-based; conditions: 786-0, 6 h
Method in brief: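 Tested at 10 μM. 786-O cells kept in RPMI-1640 with 2 mM glutamine, 10% FCS, streptomycin 100 μg/mL and penicillin G 100 U/mL. Mitochondrial toxicity read as MitoTracker Red (chloromethyl-X-rosamine) uptake by high-content imaging.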

[5] = test system: Trypanosoma brucei brucei; test: Antitrypanosomal activity against bloodstream form of Trypanosoma brucei brucei Lister 427 assessed as parasite growth inhibition incubated for 72 hrs by resazurin dye based analysis; assay type: functional, organism-based; conditions: Lister 427, 72 h
[6] = Cytotoxicity against human THP-1 derived macrophages by colorimetric MTT assay; assay type: toxicity, cell-based, Macrophage; conditions: THP-1 derived macrophages
Method in brief: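 CC50 from at least three independent MTT colorimetric cytotoxicity runs on THP-1-derived macrophages. Selectivity index is CC50 (or lower CC50 interval estimate) divided by antiparasitic EC50.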

[7] = test system: human DHFR versus Trypanosoma brucei PTR1; test: Selectivity index, ratio of IC50 for human DHFR to IC50 for Trypanosoma brucei PTR1; assay type: toxicity; conditions: read-out: Ratio IC50
[8] = test system: human DHFR versus Leishmania major PTR1; test: Selectivity index, ratio of IC50 for human DHFR to IC50 for Leishmania major PTR1; assay type: toxicity; conditions: read-out: Ratio IC50
[9] = test system: human DHFR versus Trypanosoma brucei DHFR; test: Selectivity index, ratio of IC50 for human DHFR to IC50 for Trypanosoma brucei DHFR; assay type: toxicity; conditions: read-out: Ratio IC50
[10] = test system: human DHFR versus Leishmania major DHFR; test: Selectivity index, ratio of IC50 for human DHFR to IC50 for Leishmania major DHFR; assay type: toxicity; conditions: read-out: Ratio IC50
A549 = test: Cytotoxicity against human A549 cells at 10 uM measured after 48 hrs by Celltiter-Glo assay relative to control; assay type: toxicity, cell-based; conditions: a549, 48 h
Method in brief: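 Tested at 10 μM. A549 cells grown in DMEM with 10% FCS, streptomycin 100 μg/mL and penicillin G 100 U/mL. Viability read as cellular ATP by CellTiter-Glo luminescence.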

Dihydrofolate reductase = target: T3, Dihydrofolate reductase (Homo sapiens, UniProt P00374); test: Inhibition of recombinant human DHFR expressed in Escherichia coli BL21 (DE3) cells using dihydrofolate as substrate in presence of NADPH by spectrophotometric analysis; assay type: toxicity
T3 sequence (P00374 whole entry): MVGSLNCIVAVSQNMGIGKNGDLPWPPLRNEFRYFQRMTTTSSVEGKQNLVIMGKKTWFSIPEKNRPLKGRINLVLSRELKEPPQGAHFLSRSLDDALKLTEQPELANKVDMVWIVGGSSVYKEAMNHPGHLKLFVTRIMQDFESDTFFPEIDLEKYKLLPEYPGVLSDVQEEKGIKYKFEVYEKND

Row | SMILES | IC50 [1] [nM] | IC50 (Pteridine reductase 1) [nM] | IC50 [2] [nM] | IC50 [3] [nM] | inhibition at 10 µM [4] [%] | Activity (786-0) [%] | EC50 [5] [nM] | CC50 [6] [nM] | selectivity ratio [7] | selectivity ratio [8] | selectivity ratio [9] | selectivity ratio [10] | Activity (A549) [%] | IC50 (Dihydrofolate reductase) [nM]
1 | NC(=O)C1CCN(C(=O)Cc2ccc(N(CCCO)Cc3cnc4nc(N)nc(N)c4n3)cc2)CC1 | 10 | 170 | 18000 | 1140 | 30 | 0 | – | – | – | – | – | – | – | –
2 | COc1ccc(Oc2ccc(CN(Cc3ccccc3)Cc3cnc4nc(N)nc(N)c4n3)cc2)cc1 | 240 | 150 | – | – | 100 | 0 | 4530 | 12500 | – | – | – | – | – | –
3 | COc1cc(Oc2ccc(CNCc3cnc4nc(N)nc(N)c4n3)cc2)cc(OC)c1OC | 350 | 170 | – | – | – | 0 | – | – | 286 | 588 | 1 | 1 | 100 | –
4 | NC(=O)C1CCN(C(=O)c2ccc(NCc3cnc4nc(N)nc(N)c4n3)cc2)CC1 | 820 | – | 2900 | 1110 | – | 0 | – | – | – | – | – | – | 0 | –
5 | COC(=O)C1CCN(C(=O)c2ccc(N(C)Cc3cnc4nc(N)nc(N)c4n3)cc2)CC1 | 50 | – | 270 | 260 | – | 0 | – | – | – | – | – | – | 100 | 44000
6 | CCOC(=O)C1CCCN1C(=O)c1ccc(NCc2cnc3nc(N)nc(N)c3n2)cc1 (stereo not given) | – | – | 980 | 1210 | – | 0 | – | – | 0.08 | – | 10 | 8 | – | –
7 | Nc1nc(N)c2nc(CNCc3ccc(Oc4ccccc4)cc3)cnc2n1 | 190 | 980 | – | – | – | 0 | – | – | 526 | 102 | 1 | 1 | – | –
8 | COC(=O)C1CCN(C(=O)c2ccc(NCc3cnc4nc(N)nc(N)c4n3)cn2)CC1 | 550 | – | 2570 | 1360 | – | 0 | – | – | – | – | – | – | – | 60000
9 | COc1ccc(CNC(=O)c2ccc(CNCc3cnc4nc(N)nc(N)c4n3)cc2)cc1 | 130 | 1480 | – | – | – | 0 | – | – | 769 | 68 | 1 | 1 | – | –
10 | Nc1nc(N)c2nc(C(=O)NCc3cccc(C(F)(F)F)c3)cnc2n1 | 10 | 330 | – | – | – | 0 | – | – | 10000 | 303 | 1 | 1 | 100 | –
11 | COC(=O)C1CCN(C(=O)c2ccc(SCc3cnc4nc(N)nc(N)c4n3)nc2)CC1 | 1 | 60 | 2400 | 9360 | – | 20 | – | – | 89000 | 1480 | 37 | 10 | – | 89000
12 | Nc1nc(N)c2nc(CNc3cccc4ccccc34)cnc2n1 | 10 | 10 | 450 | 1510 | – | 0 | – | – | 440 | 440 | 10 | 3 | 0 | 4400
